Experiments:
Plasma pharmacokinetics = assay type: in vivo, human; details: for AUC(0-t) / Cmax / Vd/F / half-life: human, plasma, oral; for Vd/F: Vz/F
Method in brief: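 The test compound is given orally once daily for 7 days in 2-week cycles (S1). Plasma is sampled in cycle 1 on days 1, 2, 4, 7, 8 and 9, and in cycle 2 on days 1, 4 and 7. Cycle 1 day 1 is sampled from 30 min to 24 h after dosing and day 7 from 30 min to 96 h. Parent and metabolite are measured by validated LC-MS-MS, with calibration ranges of 0.00109–1.09 and 0.00105–1.05 μM respectively.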

CDK4 = details: cited from earlier work
[1] = system: CDK related biomarkers Cyclin A2, Cyclin B1 and Ki67; assay: Pharmacodynamics: qRT-PCR on skin biopsies; assay type: in vivo, human; details: pre- vs post-treatment
CDK2 = details: cited from earlier work

## CNC(=O)c1nn(C)c2c1C(C)(C)Cc1cnc(Nc3ccc(N4CCN(C)CC4)cc3)nc1-2 [PHA-848125AC, N,1,4,4-tetramethyl-8-{[4-(4-methylpiperazin-1-yl)phenyl]amino}-4,5-dihydro-1H-pyrazolo [4,3-h]quinazoline-3-carboxamide]
Plasma pharmacokinetics; S1 50 mg/day, mean±SD, n=2
  CL/F: 19.7 ± 4.35 L/h
Plasma pharmacokinetics; S1 100 mg/day, mean±SD, n=6
  CL/F: 13.7 ± 6.49 L/h
Plasma pharmacokinetics; S1 200 mg/day, mean±SD, n=6
  CL/F: 15.2 ± 2.44 L/h
Plasma pharmacokinetics; S1 300 mg/day, n=1
  CL/F: 7.78 L/h
Plasma pharmacokinetics; S2 150 mg/day, mean±SD, n=4
  CL/F: 16.4 ± 6.16 L/h
Plasma pharmacokinetics; S2 200 mg/day, mean±SD, n=3
  CL/F: 12.7 ± 1.60 L/h
Plasma pharmacokinetics; both schedules
  accumulation factor after repeated administrations: 3
Plasma pharmacokinetics; 50 mg/day, AUC0-24, S1 50 mg/day, Day 1, mean±SD, n=3
  AUC(0-t): 2.5 ± 0.6 µM·h
Plasma pharmacokinetics; 50 mg/day, AUC0-24, S1 50 mg/day, Day 7, mean±SD, n=3
  AUC(0-t): 6.8 ± 2.2 µM·h
Plasma pharmacokinetics; 50 mg/day, AUCt, S1 50 mg/day, Day 7, mean±SD, n=3
  AUC(0-t): 11.7 ± 5.4 µM·h
Plasma pharmacokinetics; 50 mg/day, S1 50 mg/day, Day 1, mean±SD, n=3
  Cmax: 200 ± 100 nM
Plasma pharmacokinetics; 50 mg/day, S1 50 mg/day, Day 7, mean±SD, n=3
  Cmax: 400 ± 200 nM
Plasma pharmacokinetics; 50 mg/day, S1 50 mg/day, mean±SD, n=2
  Vd/F: 707 ± 39.8 L
Plasma pharmacokinetics; 50 mg/day, t1/2,z, S1 50 mg/day, mean±SD, n=2
  half-life: 25.3 ± 4.18 h
Plasma pharmacokinetics; 100 mg/day, AUC0-24, S1 100 mg/day, Day 1, mean±SD, n=6
  AUC(0-t): 6 ± 2.2 µM·h
Plasma pharmacokinetics; 100 mg/day, AUC0-24, S1 100 mg/day, Day 7, mean±SD, n=6
  AUC(0-t): 20 ± 11 µM·h
Plasma pharmacokinetics; 100 mg/day, AUCt, S1 100 mg/day, Day 7, mean±SD, n=6
  AUC(0-t): 43.4 ± 26.8 µM·h
Plasma pharmacokinetics; 100 mg/day, S1 100 mg/day, Day 1, mean±SD, n=6
  Cmax: 400 ± 100 nM
Plasma pharmacokinetics; 100 mg/day, S1 100 mg/day, Day 7, mean±SD, n=6
  Cmax: 1200 ± 500 nM
Plasma pharmacokinetics; 100 mg/day, S1 100 mg/day, mean±SD, n=6
  Vd/F: 840 ± 550 L
Plasma pharmacokinetics; 100 mg/day, t1/2,z, S1 100 mg/day, mean±SD, n=6
  half-life: 42.9 ± 15.9 h
Plasma pharmacokinetics; 150 mg/day, AUC0-24, S1 150 mg/day, Day 1, mean±SD, n=6
  AUC(0-t): 8.8 ± 2.6 µM·h
Plasma pharmacokinetics; 150 mg/day, AUC0-24, S1 150 mg/day, Day 7, mean±SD, n=6
  AUC(0-t): 25 ± 8.6 µM·h
Plasma pharmacokinetics; 150 mg/day, AUC0-24, S2 150 mg/day, Day 1, mean±SD, n=4
  AUC(0-t): 7.2 ± 2.8 µM·h
Plasma pharmacokinetics; 150 mg/day, AUC0-24, S2 150 mg/day, Day 18, mean±SD, n=4
  AUC(0-t): 23 ± 9.5 µM·h
Plasma pharmacokinetics; 150 mg/day, AUCt, S1 150 mg/day, Day 7, mean±SD, n=6
  AUC(0-t): 46.5 ± 19.4 µM·h
Plasma pharmacokinetics; 150 mg/day, AUCt, S2 150 mg/day, Day 18, mean±SD, n=4
  AUC(0-t): 54.6 ± 25.1 µM·h
Plasma pharmacokinetics; 150 mg/day, S1 150 mg/day, Day 1, mean±SD, n=6
  Cmax: 700 ± 200 nM
Plasma pharmacokinetics; 150 mg/day, S1 150 mg/day, Day 7, mean±SD, n=6
  Cmax: 1500 ± 500 nM
Plasma pharmacokinetics; 150 mg/day, S2 150 mg/day, Day 1, mean±SD, n=4
  Cmax: 400 ± 100 nM
Plasma pharmacokinetics; 150 mg/day, S2 150 mg/day, Day 18, mean±SD, n=4
  Cmax: 1200 ± 300 nM
Plasma pharmacokinetics; 150 mg/day, S2 150 mg/day, mean±SD, n=4
  Vd/F: 1010 ± 456 L
Plasma pharmacokinetics; 150 mg/day, t1/2,z, S1 150 mg/day, mean±SD, n=6
  half-life: 33.1 ± 9.53 h
Plasma pharmacokinetics; 150 mg/day, t1/2,z, S2 150 mg/day, mean±SD, n=4
  half-life: 43.1 ± 10.7 h
Plasma pharmacokinetics; 180 mg/day, AUC0-24, S2 180 mg/day, Day 1, mean±SD, n=4
  AUC(0-t): 7 ± 2.1 µM·h
Plasma pharmacokinetics; 180 mg/day, AUC0-24, S2 180 mg/day, Day 18, mean±SD, n=4
  AUC(0-t): 17 ± 8.8 µM·h
Plasma pharmacokinetics; 180 mg/day, AUCt, S2 180 mg/day, Day 18, mean±SD, n=4
  AUC(0-t): 35.1 ± 26.3 µM·h
Plasma pharmacokinetics; 180 mg/day, S2 180 mg/day, Day 1, mean±SD, n=4
  Cmax: 500 ± 200 nM
Plasma pharmacokinetics; 180 mg/day, S2 180 mg/day, Day 18, mean±SD, n=4
  Cmax: 1100 ± 500 nM
Plasma pharmacokinetics; 180 mg/day, t1/2,z, S2 180 mg/day, mean±SD, n=4
  half-life: 23.5 ± 8.42 h
Plasma pharmacokinetics; 200 mg/day, AUC0-24, S1 200 mg/day, Day 1, mean±SD, n=6
  AUC(0-t): 9.6 ± 3.6 µM·h
Plasma pharmacokinetics; 200 mg/day, AUC0-24, S1 200 mg/day, Day 7, mean±SD, n=6
  AUC(0-t): 29 ± 4.5 µM·h
Plasma pharmacokinetics; 200 mg/day, AUC0-24, S2 200 mg/day, Day 1, mean±SD, n=3
  AUC(0-t): 12 ± 6.3 µM·h
Plasma pharmacokinetics; 200 mg/day, AUC0-24, S2 200 mg/day, Day 18, mean±SD, n=3
  AUC(0-t): 35 ± 4.6 µM·h
Plasma pharmacokinetics; 200 mg/day, AUCt, S1 200 mg/day, Day 7, mean±SD, n=6
  AUC(0-t): 63.5 ± 9.04 µM·h
Plasma pharmacokinetics; 200 mg/day, AUCt, S2 200 mg/day, Day 18, mean±SD, n=3
  AUC(0-t): 63.6 ± 17.5 µM·h
Plasma pharmacokinetics; 200 mg/day, S1 200 mg/day, Day 1, mean±SD, n=6
  Cmax: 700 ± 300 nM
Plasma pharmacokinetics; 200 mg/day, S1 200 mg/day, Day 7, mean±SD, n=6
  Cmax: 1700 ± 200 nM
Plasma pharmacokinetics; 200 mg/day, S2 200 mg/day, Day 1, mean±SD, n=3
  Cmax: 1000 ± 400 nM
Plasma pharmacokinetics; 200 mg/day, S2 200 mg/day, Day 18, mean±SD, n=3
  Cmax: 2500 ± 500 nM
Plasma pharmacokinetics; 200 mg/day, S1 200 mg/day, mean±SD, n=6
  Vd/F: 721 ± 207 L
Plasma pharmacokinetics; 200 mg/day, S2 200 mg/day, mean±SD, n=3
  Vd/F: 473 ± 68.4 L
Plasma pharmacokinetics; 200 mg/day, t1/2,z, S1 200 mg/day, mean±SD, n=6
  half-life: 32.4 ± 4.79 h
Plasma pharmacokinetics; 200 mg/day, t1/2,z, S2 200 mg/day, mean±SD, n=3
  half-life: 25.8 ± 1.46 h
Plasma pharmacokinetics; 300 mg/day, AUC0-24, S1 300 mg/day, Day 1, n=1
  AUC(0-t): 23 µM·h
Plasma pharmacokinetics; 300 mg/day, AUC0-24, S1 300 mg/day, Day 7, n=1
  AUC(0-t): 84 µM·h
Plasma pharmacokinetics; 300 mg/day, AUCt, S1 300 mg/day, Day 7, n=1
  AUC(0-t): 168 µM·h
Plasma pharmacokinetics; 300 mg/day, S1 300 mg/day, Day 1, n=1
  Cmax: 1200 nM
Plasma pharmacokinetics; 300 mg/day, S1 300 mg/day, Day 7, n=1
  Cmax: 5100 nM
Plasma pharmacokinetics; 300 mg/day, S1 300 mg/day, n=1
  Vd/F: 348 L
Plasma pharmacokinetics; 300 mg/day, t1/2,z, S1 300 mg/day, n=1
  half-life: 31 h
Plasma pharmacokinetics; half-life, terminal, overall
  half-life: ~33 h
Plasma pharmacokinetics; in vivo, po
  oral absorption: good oral absorption
CDK4
  inhibitory activity towards CDK4: inhibitory activity
[1]
  modulation of CDK related biomarkers Cyclin A2, Cyclin B1 and Ki67: down modulation
CDK2
  inhibitory activity towards CDK2: inhibitory activity

Reference: PMC3561458 (Investigational new drugs, 2011)
